From ChEMBL document CHEMBL1833793 (Bioorg Med Chem Lett, 2011) come the findings set out here.

The nature of data set [1]: Drug uptake in brain of cPP-induced feeding rat model at 3 mg/kg, po after 6 hrs. It is filed as ADME, organism-based. As to conditions: read-out: Drug uptake. Details: dose 3 mg/kg, route oral. An outline of the steps:
(§1)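 Satellite rats (n = 2/dose) sampled each week alongside the cPP feeding test; Lu-series dosed po at 3, 10 or 30 mg/kg as suspension in 20% HP-β-cyclodextrin; plasma (ng/mL) and brain tissue (ng/g) levels taken at 1, 2, 4, 6 and 24 h post-dose; mean ± SD reported.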

Data set [2] has as its system Liver microsomes. Description: Intrinsic clearance in human liver microsome. The class given is ADME. For orientation: Microsomes from liver hold many membrane-bound enzymes, among them those of drug oxidation.
Data set [3] is described as follows: Plasma concentration in cPP-induced feeding rat model at 30 mg/kg, po after 6 hrs. The class given is ADME, organism-based. Details: dose 30 mg/kg, route oral. In outline:
(§2)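 Satellite rats (n = 2/dose per week), cannulated in the lateral cerebral ventricle for the feeding study, dosed orally at 3, 10 or 30 mg/kg as a suspension in 20% HP-β-cyclodextrin. Plasma was sampled 1, 2, 4, 6 or 24 h after dosing, alongside i.c.v. cPP (0.6 nmol) feeding tests. Values are given as mean with SD.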

The target in data set [4] is 5-hydroxytryptamine receptor 2B (Homo sapiens, UniProt P41595). The data set can be described thus: Binding affinity to human 5HT2B receptor.
Sequence of 5-hydroxytryptamine receptor 2B (P41595 whole entry): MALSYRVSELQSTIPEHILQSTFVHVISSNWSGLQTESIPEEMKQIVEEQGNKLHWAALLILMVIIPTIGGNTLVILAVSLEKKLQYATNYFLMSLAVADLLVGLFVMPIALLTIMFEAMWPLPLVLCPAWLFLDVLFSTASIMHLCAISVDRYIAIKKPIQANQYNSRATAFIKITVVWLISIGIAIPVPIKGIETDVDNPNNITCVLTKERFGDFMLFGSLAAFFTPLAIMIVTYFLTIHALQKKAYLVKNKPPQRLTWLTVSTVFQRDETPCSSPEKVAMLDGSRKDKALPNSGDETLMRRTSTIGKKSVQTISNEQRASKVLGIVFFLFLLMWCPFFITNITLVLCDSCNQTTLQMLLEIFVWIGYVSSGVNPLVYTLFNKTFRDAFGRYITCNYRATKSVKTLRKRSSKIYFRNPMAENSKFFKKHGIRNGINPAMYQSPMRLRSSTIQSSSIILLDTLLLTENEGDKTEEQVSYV
Data set [5] in a line: Drug uptake in brain of cPP-induced feeding rat model at 3 mg/kg, po after 2 hrs. Details: dose 3 mg/kg, route oral. The following applies: read-out: Drug uptake. The class given is ADME, organism-based. In outline:
as §1

Another data set has as its target Cytochrome P450 2D6 (Homo sapiens, UniProt P10635). The data set can be described thus: Inhibition of CYP2D6. The class given is ADME.
The nature of data set [6]: Oral bioavailability in mouse at 2 mg/kg by HPLC analysis. The class given is ADME, organism-based. The following applies: in vivo.
Data set [7] is described as follows: Apparent permeability from apical to basolateral side of the human Caco2 cells. The class given is ADME, cell-based. As to conditions: Caco-2.
Data set [8] can be described thus: Drug uptake in brain of cPP-induced feeding rat model at 30 mg/kg, po after 2 hrs. Details: dose 30 mg/kg, route oral. The class given is ADME, organism-based. The following applies: read-out: Drug uptake. An outline of the steps: as §1
Data set [9] in a line: Plasma protein binding in human. It is filed as ADME, cell-free. As to conditions: read-out: PPB (converted).
A short description of data set [10]: Plasma concentration in rat at 10 mg/kg, po after 4 hrs. It is filed as ADME, organism-based. Details: dose 10 mg/kg, route oral. An outline of the steps: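 Single oral dose of 10 mg/kg in rats, two animals. Plasma was sampled at 4 h and the two values averaged. LOQ 2 ng/mL.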
The target in another data set is T1, Cytochrome P450 1A2 (Homo sapiens, UniProt P05177).
T1 sequence (P05177 whole entry): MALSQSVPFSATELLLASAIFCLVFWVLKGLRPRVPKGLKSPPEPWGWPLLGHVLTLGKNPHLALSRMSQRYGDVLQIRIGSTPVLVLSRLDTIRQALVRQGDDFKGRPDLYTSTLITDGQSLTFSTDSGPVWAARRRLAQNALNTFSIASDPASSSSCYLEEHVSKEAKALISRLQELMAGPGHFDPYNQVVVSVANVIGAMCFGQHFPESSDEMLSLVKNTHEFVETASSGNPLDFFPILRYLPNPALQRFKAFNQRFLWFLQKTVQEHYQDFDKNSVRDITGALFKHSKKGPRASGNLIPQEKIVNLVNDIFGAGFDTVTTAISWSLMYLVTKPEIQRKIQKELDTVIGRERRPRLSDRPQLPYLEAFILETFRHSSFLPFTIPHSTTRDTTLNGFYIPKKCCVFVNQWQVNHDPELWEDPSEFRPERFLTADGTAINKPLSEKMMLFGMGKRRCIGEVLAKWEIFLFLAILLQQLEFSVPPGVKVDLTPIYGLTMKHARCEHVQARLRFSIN
Description: Inhibition of CYP1A2. It is filed as ADME.

The subject of data set [11] is Liver microsomes. Description: Intrinsic clearance in rat liver microsome. It is filed as ADME.
Data set [12] can be described thus: Plasma concentration in cPP-induced feeding rat model at 3 mg/kg, po after 6 hrs. The class given is ADME, organism-based. Details: dose 3 mg/kg, route oral. An outline of the steps: as §2
Data set [13] is described as follows: Drug uptake in brain of cPP-induced feeding rat model at 3 mg/kg, po after 1 hr. The following applies: read-out: Drug uptake. It is filed as ADME, organism-based. Details: dose 3 mg/kg, route oral. An outline of the steps:
as §1

Data set [14] addresses T2, 5-hydroxytryptamine receptor 1A (Homo sapiens, UniProt P08908).
T2 sequence (P08908 whole entry): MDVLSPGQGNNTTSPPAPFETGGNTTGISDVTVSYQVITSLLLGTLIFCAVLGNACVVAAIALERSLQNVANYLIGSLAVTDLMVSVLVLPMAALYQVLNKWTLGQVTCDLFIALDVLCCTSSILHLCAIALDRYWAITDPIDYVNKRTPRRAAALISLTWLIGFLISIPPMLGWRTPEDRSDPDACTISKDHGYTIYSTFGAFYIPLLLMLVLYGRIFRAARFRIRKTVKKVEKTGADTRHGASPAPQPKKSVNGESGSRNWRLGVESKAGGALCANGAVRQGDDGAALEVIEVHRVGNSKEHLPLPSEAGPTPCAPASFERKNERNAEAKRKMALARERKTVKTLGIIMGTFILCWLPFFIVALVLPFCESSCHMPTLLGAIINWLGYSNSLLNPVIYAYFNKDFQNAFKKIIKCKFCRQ
Description: Binding affinity to human 5HT1A receptor.

Data set [15] is described as follows: Drug uptake in brain of cPP-induced feeding rat model at 10 mg/kg, po after 4 hrs. The class given is ADME, organism-based. Details: dose 10 mg/kg, route oral. As to conditions: read-out: Drug uptake. In outline:
as §1

Data set [16] can be described thus: Plasma concentration in cPP-induced feeding rat model at 3 mg/kg, po after 1 hr. It is filed as ADME, organism-based. Set-up: dose 3 mg/kg, route oral. In outline:
as §1

In data set [17] the target is Neuropeptide Y receptor type 4 (Homo sapiens, UniProt P50391). The data set can be described thus: Antagonist activity at human NPY4 receptor assessed as calcium mobilization by FLIPR assay. The class given is functional. Background: Calcium assays in cells follow changes in intracellular calcium, usually with a dye or a luminescent sensor.
Sequence of Neuropeptide Y receptor type 4 (P50391 whole entry): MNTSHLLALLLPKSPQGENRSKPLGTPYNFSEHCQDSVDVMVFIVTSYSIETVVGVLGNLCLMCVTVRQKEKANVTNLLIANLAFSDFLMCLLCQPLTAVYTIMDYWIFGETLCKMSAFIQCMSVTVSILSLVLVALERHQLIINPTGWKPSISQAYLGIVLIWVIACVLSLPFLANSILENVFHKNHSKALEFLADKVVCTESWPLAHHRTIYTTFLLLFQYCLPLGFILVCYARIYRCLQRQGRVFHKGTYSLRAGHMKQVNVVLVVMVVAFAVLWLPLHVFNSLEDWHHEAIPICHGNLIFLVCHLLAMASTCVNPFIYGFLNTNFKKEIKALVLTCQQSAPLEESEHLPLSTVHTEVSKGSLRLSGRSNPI
In data set [18] the target is T3, Neuropeptide Y receptor type 5 (Homo sapiens, UniProt Q15761).
T3 sequence (Q15761 whole entry): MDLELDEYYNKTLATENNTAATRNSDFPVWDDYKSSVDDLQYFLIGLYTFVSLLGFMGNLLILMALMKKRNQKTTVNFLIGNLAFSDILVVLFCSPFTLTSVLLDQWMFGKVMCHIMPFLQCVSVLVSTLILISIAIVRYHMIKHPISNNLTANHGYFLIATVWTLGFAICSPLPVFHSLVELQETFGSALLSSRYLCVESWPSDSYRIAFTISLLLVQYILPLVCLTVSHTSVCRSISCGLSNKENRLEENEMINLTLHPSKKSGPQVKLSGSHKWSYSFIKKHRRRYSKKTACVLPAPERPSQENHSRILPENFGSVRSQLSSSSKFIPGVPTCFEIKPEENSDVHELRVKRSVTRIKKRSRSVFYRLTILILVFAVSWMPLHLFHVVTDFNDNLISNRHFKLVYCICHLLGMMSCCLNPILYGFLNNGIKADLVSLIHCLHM
The data set can be described thus: Binding affinity to human NPY5 receptor.

Sequence of Cytochrome P450 2D6 (P10635 whole entry): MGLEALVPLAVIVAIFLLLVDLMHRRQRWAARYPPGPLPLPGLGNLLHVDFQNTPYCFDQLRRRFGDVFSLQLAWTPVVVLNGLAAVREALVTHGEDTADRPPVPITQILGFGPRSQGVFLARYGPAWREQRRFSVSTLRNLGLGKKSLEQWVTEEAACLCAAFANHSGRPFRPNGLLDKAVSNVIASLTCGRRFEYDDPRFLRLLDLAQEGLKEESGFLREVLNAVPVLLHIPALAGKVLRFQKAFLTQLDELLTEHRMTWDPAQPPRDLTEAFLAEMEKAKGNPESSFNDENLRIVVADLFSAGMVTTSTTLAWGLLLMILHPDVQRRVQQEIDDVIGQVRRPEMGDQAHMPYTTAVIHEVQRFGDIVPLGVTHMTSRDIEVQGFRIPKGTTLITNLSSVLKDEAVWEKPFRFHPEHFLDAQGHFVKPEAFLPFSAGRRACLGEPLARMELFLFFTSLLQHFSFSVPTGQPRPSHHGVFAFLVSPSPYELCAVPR

In the case of `CS(=O)(=O)NC[C@H]1CC[C@H](Nc2nc3c(s2)CCSc2ccccc2-3)CC1`, the values for the concentration at 6 h in data set [1], in data set [3] and in [12] were 30 ng/g, 181 ng/mL and 30 ng/mL, respectively. For the same compound, the figures for the CL in the data set on Liver microsomes [2] and in the data set on Liver microsomes [11] were 2.5 L/min and 40 mL/min, respectively. The results for the inhibitory constant (Ki) in data set [4], in data set [14] and in data set [18] were 0.245 µM, 0.478 µM and 0.0015 µM, respectively. Besides, the concentration at 2 h in data set [5] worked out at 87 ng/g; in data set [8], 319 ng/g. Further, the IC50 was above 10 µM against Cytochrome P450 2D6, above 10 µM on Cytochrome P450 1A2 and above 1 µM in data set [17]. This compound also came in with a bioavailability in data set [6] of 42%. In addition, the apparent permeability from apical to basolateral (Papp A→B) in data set [7] is 36.7 ×10⁻⁶ cm/s. In addition, the fraction unbound in [9] is 0.018. The concentration at 4 h came out at 320 ng/mL in data set [10] and 172 ng/g in data set [15]. The concentration at 1 h turned out to be 54 ng/g in [13] and 54 ng/mL in data set [16].

As usually defined, the Ki is the dissociation constant of the complex between target and ligand, obtained from inhibition or displacement. Low values mean a stronger hold on the target, high ones a looser hold on the target. For orientation: IC50 means the concentration needed to halve the response being measured. Broadly, the bioavailability is the share of a dose that reaches the circulation, judged against a reference dose that is usually intravenous. As usually defined, the Papp A→B is how fast a substance crosses the layer from the apical side.
